Values belong to the compound of their own block, whether it stands above or below them.
How the values were obtained:
Canis familiaris [1] = assay: 50% increase in contractile force in one to three anesthetized dogs administered intravenously; type: functional; settings: Canis lupus familiaris, iv
Summary of the method: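 Anesthetized dogs (one to three). Compound is infused iv in three to four stepwise increasing doses, each over 5 min once the previous effect has peaked. Contractile force is recorded with a Walton Brodie strain gauge on the right ventricle. The dose (μg/kg) giving a 50% rise over control CF is read from the dose-response curve, graphically (n < 3) or by linear regression (n ≥ 3).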

Canis familiaris [2] = assay: Change in heart contractile force of anaesthetized, open chest dogs following 0.875 mg/kg i.v. administration.; type: functional, Canis lupus familiaris; settings: route intravenous
Summary of the method: (§1)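 Anesthetized open-chest dogs, one drug per animal. Compound is in DMF diluted to 10% in saline, or given as the HCl salt in saline. It is infused into the femoral vein by pump at 0.58-2.2 mL/min in 3-4 stepwise cumulative doses, each over 5 min after the prior peak. Readings are CF by right-ventricle strain gauge, dP/dtmax by Millar LV catheter, HR by cardiotachometer and MAP from femoral artery, as % change from predrug control.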

Canis familiaris [3] = assay: Change in heart rate of anaesthetized, open chest dogs following 0.875 mg/kg i.v. administration.; type: functional, Canis lupus familiaris; settings: route intravenous; summary of the method: as §1
Phosphodiesterase 3 = Phosphodiesterase 3 (Homo sapiens, UniProt Q14432+Q13370); assay: Inhibition of phosphodiesterase fraction III in anesthetized open chest dogs; type: functional, Canis lupus familiaris; settings: target entry is the homologue from another species
Summary of the method: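 Enzyme is dog heart PDE-III, the third DEAE-cellulose fraction eluted at 800 mM sodium acetate. Compounds are tested at 0.01–1000 μM with 0.25 μM cAMP containing [³H]cAMP, in 0.05 M Tris-HCl pH 7.4 with 5 mM MgCl2. The reaction is stopped by heat, then snake venom converts product to adenosine. [³H]adenosine is counted by scintillation after Dowex separation. IC50 comes from ≥2 determinations, each in duplicate.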

Canis familiaris [4] = assay: Change in left ventricular pressure of anaesthetized, open chest dogs following 0.875 mg/kg i.v. administration.; type: functional, Canis lupus familiaris, Heart left ventricle; settings: route intravenous; summary of the method: as §1
Canis familiaris [5] = assay: Percent change in mean arterial blood pressure (MAP) in anesthetized open chest dogs iv administration at 0.8750 mg/kg; type: functional, Canis lupus familiaris; settings: dose 0.875 mg/kg; summary of the method: as §1
Canis familiaris [6] = assay: Percent change in heart rate (HR) in anesthetized open chest dogs after a iv dose of 0.875 mg/kg; type: functional, Canis lupus familiaris; summary of the method: as §1
Canis familiaris [7] = assay: Percent change in mean arterial blood pressure (MAP) in anesthetized open chest dogs iv administration at 0.875 mg/kg; type: functional, Canis lupus familiaris; summary of the method: as §1
Canis familiaris [8] = assay: Percent change in heart rate (HR) in anesthetized open chest dogs after a iv dose of 10 mg/kg; type: functional, Canis lupus familiaris; summary of the method: as §1
Canis familiaris [9] = assay: Percent increase in contractile force (CF) in anesthetized open-chest dogs id administration of 10 mg/kg; type: functional, Canis lupus familiaris; settings: route intraduodenal
Summary of the method: (§2)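 Anesthetized open-chest dogs. A 10-mL bolus is injected into the duodenum through a catheter placed 2 cm distal to the pylorus. Contractile force is measured with a Walton Brodie strain gauge sutured to the right ventricle, at a baseline tension of 100 g, and monitored continuously. Results are given as % increase from predrug control against cumulative dose.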

Canis familiaris [10] = assay: Percent change in left ventricular pressure (dP/dtmax) in anesthetized dog after iv administration at 10 mg/kg; type: functional, Canis lupus familiaris, Heart left ventricle; summary of the method: as §1
Canis familiaris [11] = assay: Percent change in mean arterial blood pressure (MAP) in anesthetized open chest dogs iv administration at 10 mg/kg; type: functional, Canis lupus familiaris; summary of the method: as §1
Canis familiaris [12] = assay: Percent increase in contractile force (CF) in anesthetized open-chest dogs iv administration of 0.050 mg/kg; type: functional, Canis lupus familiaris; settings: dose 0.05 mg/kg; summary of the method: as §1
Canis familiaris [13] = assay: Percent change in mean arterial blood pressure (MAP) in anesthetized open chest dogs iv administration at 0.050 mg/kg; type: functional, Canis lupus familiaris; settings: dose 0.05 mg/kg; summary of the method: as §1
Canis familiaris [14] = assay: Percent change in left ventricular pressure (dP/dtmax) in anesthetized dog after iv administration at 0.05 mg/kg; type: functional, Canis lupus familiaris, Heart left ventricle; summary of the method: as §1
Canis familiaris [15] = assay: Percent change in heart rate (HR) in anesthetized open chest dogs after a iv dose of 0.05 mg/kg; type: functional, Canis lupus familiaris; summary of the method: as §1
Canis familiaris [16] = assay: Percent change in mean arterial blood pressure (MAP) in anesthetized open chest dogs iv administration at 1 mg/kg; type: functional, Canis lupus familiaris; summary of the method: as §1
Canis familiaris [17] = assay: Percent increase in left ventricular pressure (dP/dtmax) of anesthetized dog after id administration at 1 mg/kg; type: functional, Canis lupus familiaris, Heart left ventricle; settings: route intraduodenal
Summary of the method: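 Anesthetized open-chest dogs. Left ventricular pressure was measured by Millar catheter and dP/dtmax derived. Compound was given as a 10-mL bolus into the duodenum through a catheter placed 2 cm distal to the pylorus via flank incision. Dissolved in DMF diluted to 10% in saline, or as HCl salt in saline. Response is % change over predrug control, monitored continuously.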

Canis familiaris [18] = assay: Percent change in heart rate (HR) in anesthetized open chest dogs after a iv dose of 1 mg/kg; type: functional, Canis lupus familiaris; summary of the method: as §1
Canis familiaris [19] = assay: Contractile force in anesthetized open chest dogs id administration 1.00 mg/kg; type: functional, Canis lupus familiaris; settings: route intraduodenal; summary of the method: as §2

- IC50 (Phosphodiesterase 3): 37 µM
SMILES: CCCCOc1cc2c(C)nc(O)cc2cc1OC
- ED50 (Canis familiaris [1]): 0.13 mg/kg
- Increase (Canis familiaris [2]): 182%
- Change (Canis familiaris [3]): 26%
- Increase (Canis familiaris [4]): 58%
- Change (Canis familiaris [5]): -18%

- IC50 (Phosphodiesterase 3): 7 µM
SMILES: COc1cc2c(C)nc(O)c(C(C)C)c2cc1OC
- ED50 (Canis familiaris [1]): 0.025 mg/kg
- Increase (Canis familiaris [12]): 76%
- Change (Canis familiaris [13]): -5%
- Increase (Canis familiaris [14]): 54%
- Change (Canis familiaris [15]): 6%

- IC50 (Phosphodiesterase 3): 5 µM
SMILES: CCCc1c(O)nc(C)c2cc(OC)c(OC)cc12
- ED50 (Canis familiaris [1]): 0.125 mg/kg
- Change (Canis familiaris [16]): 3%
- Increase (Canis familiaris [2]): 108%
- Change (Canis familiaris [3]): 22%
- Increase (Canis familiaris [17]): 20%
- Change (Canis familiaris [18]): 5%
- Increase (Canis familiaris [19]): 20%
- Increase (Canis familiaris [4]): 55%
- Change (Canis familiaris [5]): 4%

The next lines start with the compound.

SMILES: Br.COc1cc2c(C)nc(O)c(Br)c2cc1OC
- ED50 (Canis familiaris [1]): 0.185 mg/kg
- Increase (Canis familiaris [2]): 128%
- Change (Canis familiaris [3]): 26%
- IC50 (Phosphodiesterase 3): 10 µM
- Increase (Canis familiaris [4]): 25%
- Change (Canis familiaris [5]): -40%

SMILES: COc1cc(OC)c2c(C)nc(O)cc2c1
- ED50 (Canis familiaris [1]): 0.375 mg/kg
- Increase (Canis familiaris [2]): 91%
- IC50 (Phosphodiesterase 3): 80 µM
- Change (Canis familiaris [6]): 13%
- Change (Canis familiaris [7]): -18%
- Increase (Canis familiaris [4]): 62%

SMILES: COc1cc2c(C)nc(O)c(Cl)c2cc1OC
- ED50 (Canis familiaris [1]): 0.12 mg/kg
- Increase (Canis familiaris [2]): 89%
- Change (Canis familiaris [3]): 29%
- IC50 (Phosphodiesterase 3): 62 µM
- Increase (Canis familiaris [4]): 88%
- Change (Canis familiaris [5]): 1%

SMILES: COC(=O)CCc1c(O)nc(C)c2cc(OC)c(OC)cc12
- Change (Canis familiaris [8]): 12%
- Increase (Canis familiaris [9]): 105%
- ED50 (Canis familiaris [1]): 0.165 mg/kg
- Increase (Canis familiaris [2]): 140%
- Change (Canis familiaris [3]): 34%
- IC50 (Phosphodiesterase 3): 35 µM
- Increase (Canis familiaris [10]): 52%
- Increase (Canis familiaris [4]): 78%
- Change (Canis familiaris [11]): -11%
- Change (Canis familiaris [5]): -12%

SMILES: CCOc1cc2c(C)nc(O)c(CC)c2cc1OC
- ED50 (Canis familiaris [1]): 0.02 mg/kg
- Increase (Canis familiaris [2]): 118%
- Change (Canis familiaris [3]): 26%
- IC50 (Phosphodiesterase 3): 2 µM
- Increase (Canis familiaris [4]): 6%
- Change (Canis familiaris [5]): -46%

SMILES: COc1cc2cc(O)nc(C)c2c(OC)c1OC
- Increase (Canis familiaris [2]): 76%
- Change (Canis familiaris [3]): 13%
- Change (Canis familiaris [7]): -2%
- Increase (Canis familiaris [4]): 45%

SMILES: CCOc1cc2c(C)nc(O)cc2cc1OC
- Increase (Canis familiaris [2]): 197%
- Change (Canis familiaris [3]): 22%
- Change (Canis familiaris [7]): -10%
- Increase (Canis familiaris [4]): 88%
